Results published in ChEMBL document CHEMBL4052618, “Design, synthesis, SAR discussion, in vitro and in vivo evaluation of novel selective EGFR modulator to inhibit L858R/T790M double mutants” (Eur J Med Chem, 2017).

Tests used:
[1] = Intrinsic clearance in rat hepatocytes assessed per million cells; type: ADME, cell-based, Hepatocyte
[2] = Clearance in Sprague-Dawley rat at 1 mg/kg, iv after 24 hrs by LC-MS/MS analysis; type: ADME, organism-based; details: in vivo
Procedure, shortened: (§1)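 Male Sprague-Dawley rats (200-240 g) received 1 mg/kg by tail-vein injection in 2% DMSO, 20% PEG400 and 78% buffered saline, or 10 mg/kg by oral gavage in 0.5% methylcellulose. Orbital sinus blood was drawn into heparinized tubes at 2, 5, 15 and 30 min and at 1, 2, 4, 8, 12 and 24 h, then centrifuged. Plasma was measured by LC/MS/MS in SRM mode, with non-compartmental analysis.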

[3] = Half life in monkey liver microsomes; type: ADME, Macaca mulatta, microsome; details: rhesus monkey
[4] = MRT in Sprague-Dawley rat at 10 mg/kg, po administered via gavage by LC-MS/MS analysis; type: ADME, organism-based; details: in vivo; procedure, shortened: as §1
[5] = Tmax in Sprague-Dawley rat at 10 mg/kg, po administered via gavage by LC-MS/MS analysis; type: ADME, organism-based; details: in vivo; procedure, shortened: as §1
[6] = tested on: NCI-H1975; experiment: Antiproliferative activity against human NCI-H1975 cells harboring EGFR L858R/T790M double mutant; type: functional, cell-based
Procedure, shortened: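 A431 was grown in EMEM with 10% FBS; HCC827 and NCI-H1975 were grown in RPMI-1640 with 10% FBS. Cell viability experiments were repeated at least three times.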

[7] = Half life in rat liver microsomes; type: ADME, microsome
[8] = Intrinsic clearance in mouse liver microsomes; type: ADME, microsome; details: read-out: CLH
[9] = Half life in mouse liver microsomes; type: ADME, microsome
[10] = Half life in human hepatocytes; type: ADME, cell-based, Hepatocyte
[11] = Cmax in Sprague-Dawley rat at 10 mg/kg, po administered via gavage after 24 hrs by LC-MS/MS analysis; type: ADME, organism-based; set-up: dose 10 mg/kg, route oral; details: in vivo; procedure, shortened: as §1
[12] = Intrinsic clearance in rat liver microsomes; type: ADME, microsome; details: read-out: CLH
[13] = MRT in Sprague-Dawley rat at 1 mg/kg, iv by LC-MS/MS analysis; type: ADME, organism-based; details: in vivo; procedure, shortened: as §1
[14] = Half life in Sprague-Dawley rat at 1 mg/kg, iv by LC-MS/MS analysis; type: ADME, organism-based; details: in vivo
Procedure, shortened: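 Male Sprague-Dawley rats (200-240 g) were dosed either by tail vein at 1 mg/kg in 2% DMSO/20% PEG400/78% buffered saline or by oral gavage at 10 mg/kg in 0.5% methylcellulose. Blood was drawn by orbital sinus puncture at 2 min to 24 h into heparin, and plasma was analysed by LC/MS/MS in SRM mode. Parameters came from non-compartmental analysis.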

[15] = Half life in rat hepatocytes; type: ADME, cell-based, Hepatocyte
[16] = Oral bioavailability in Sprague-Dawley rat at 10 mg/kg administered via gavage after 24 hrs by LC-MS/MS analysis; type: ADME, organism-based; details: in vivo; procedure, shortened: as §1
[17] = Intrinsic clearance in dog liver microsomes; type: ADME, Canis lupus familiaris, microsome; details: read-out: CLH
[18] = Intrinsic clearance in monkey liver microsomes; type: ADME, Macaca mulatta, microsome; details: rhesus monkey, read-out: CLH
[19] = Half life in dog liver microsomes; type: ADME, Canis lupus familiaris, microsome
[20] = target: Epidermal growth factor receptor (Homo sapiens, UniProt P00533); experiment: Inhibition of human recombinant cytoplasmic GST-tagged EGFR (668 to 1210 residues) expressed in baculovirus using TK-substrate-biotin preincubated for 15 mins followed by substrate addition measured after 60 mins by FRET-based Z'-Lyte assay
[21] = tested on: A-431; experiment: Antiproliferative activity against human A431 cells harboring wild-type EGFR; type: functional, cell-based
[22] = target: Epidermal growth factor receptor (Homo sapiens, UniProt P00533, L858R); experiment: Inhibition of human recombinant cytoplasmic GST-tagged EGFR L858R mutant expressed in baculovirus using TK-substrate-biotin preincubated for 15 mins followed by substrate addition measured after 60 mins by FRET-based Z'-Lyte assay
[23] = target: Epidermal growth factor receptor (Homo sapiens, UniProt P00533, L858R/T790M); experiment: Inhibition of human recombinant cytoplasmic GST-tagged EGFR T790M/L858R double mutant (668 to 1210 residues) expressed in baculovirus using TK-substrate-biotin preincubated for 15 mins followed by substrate addition measured after 60 mins by FRET-based Z'-Lyte assay
[24] = tested on: HCC827; experiment: Antiproliferative activity against human HCC827 cells harboring EGFR E746-A750 deletion mutant; type: functional, cell-based
[25] = species: Homo sapiens; experiment: Selectivity ratio of IC50 for human recombinant cytoplasmic GST-tagged EGFR (668 to 1210 residues) to IC50 for human recombinant cytoplasmic GST-tagged EGFR T790M/L858R double mutant (668 to 1210 residues)
Procedure, shortened: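 HTRF kinase assay on wild-type EGFR and the T790M/L858R mutant, with TK-substrate-biotin, ATP, 1 mM DTT, 1 mM MnCl2 and 5 mM MgCl2. Serially diluted compounds in 1% DMSO were preincubated with kinase for 15 min. The reaction was started with ATP plus substrate, run 60 min at room temperature, then stopped with Strep-XL665/TK Ab-Cryptate and read after 1 h. Run in duplicate, at least three independent IC50 determinations.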

Chain of Epidermal growth factor receptor (Homo sapiens, UniProt P00533, L858R) (P00533 25-1210 L858R limits assumed): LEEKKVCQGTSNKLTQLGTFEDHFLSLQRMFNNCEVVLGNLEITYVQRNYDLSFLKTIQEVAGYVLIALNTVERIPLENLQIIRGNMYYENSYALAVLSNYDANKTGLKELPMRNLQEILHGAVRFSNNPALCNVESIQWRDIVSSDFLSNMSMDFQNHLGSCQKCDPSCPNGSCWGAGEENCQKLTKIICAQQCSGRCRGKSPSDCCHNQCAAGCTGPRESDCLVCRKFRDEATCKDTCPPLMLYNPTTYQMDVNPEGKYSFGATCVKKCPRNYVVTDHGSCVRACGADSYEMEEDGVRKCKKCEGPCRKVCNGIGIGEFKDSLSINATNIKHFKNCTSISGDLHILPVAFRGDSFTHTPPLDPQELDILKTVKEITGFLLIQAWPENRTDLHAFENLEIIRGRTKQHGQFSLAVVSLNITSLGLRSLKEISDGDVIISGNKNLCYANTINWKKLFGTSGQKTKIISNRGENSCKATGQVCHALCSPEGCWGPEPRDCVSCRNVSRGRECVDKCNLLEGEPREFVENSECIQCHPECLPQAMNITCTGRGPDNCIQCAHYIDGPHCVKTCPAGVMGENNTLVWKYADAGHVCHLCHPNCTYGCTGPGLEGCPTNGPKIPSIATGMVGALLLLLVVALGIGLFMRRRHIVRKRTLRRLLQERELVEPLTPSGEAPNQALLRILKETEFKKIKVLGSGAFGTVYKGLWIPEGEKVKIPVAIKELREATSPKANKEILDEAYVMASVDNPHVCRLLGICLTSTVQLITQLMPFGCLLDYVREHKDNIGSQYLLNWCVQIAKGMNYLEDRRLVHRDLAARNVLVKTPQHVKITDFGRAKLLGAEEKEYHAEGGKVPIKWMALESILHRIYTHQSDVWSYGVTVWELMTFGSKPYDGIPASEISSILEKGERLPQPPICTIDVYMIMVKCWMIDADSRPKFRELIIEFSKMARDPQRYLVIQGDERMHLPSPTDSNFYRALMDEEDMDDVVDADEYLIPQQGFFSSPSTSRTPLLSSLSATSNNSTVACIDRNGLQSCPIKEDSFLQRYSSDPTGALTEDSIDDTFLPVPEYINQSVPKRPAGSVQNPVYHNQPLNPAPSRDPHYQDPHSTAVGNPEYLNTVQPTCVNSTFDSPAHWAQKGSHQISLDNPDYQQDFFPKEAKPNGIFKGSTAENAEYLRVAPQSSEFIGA
Chain of Epidermal growth factor receptor (Homo sapiens, UniProt P00533) (P00533 whole entry, the tested form may be a part): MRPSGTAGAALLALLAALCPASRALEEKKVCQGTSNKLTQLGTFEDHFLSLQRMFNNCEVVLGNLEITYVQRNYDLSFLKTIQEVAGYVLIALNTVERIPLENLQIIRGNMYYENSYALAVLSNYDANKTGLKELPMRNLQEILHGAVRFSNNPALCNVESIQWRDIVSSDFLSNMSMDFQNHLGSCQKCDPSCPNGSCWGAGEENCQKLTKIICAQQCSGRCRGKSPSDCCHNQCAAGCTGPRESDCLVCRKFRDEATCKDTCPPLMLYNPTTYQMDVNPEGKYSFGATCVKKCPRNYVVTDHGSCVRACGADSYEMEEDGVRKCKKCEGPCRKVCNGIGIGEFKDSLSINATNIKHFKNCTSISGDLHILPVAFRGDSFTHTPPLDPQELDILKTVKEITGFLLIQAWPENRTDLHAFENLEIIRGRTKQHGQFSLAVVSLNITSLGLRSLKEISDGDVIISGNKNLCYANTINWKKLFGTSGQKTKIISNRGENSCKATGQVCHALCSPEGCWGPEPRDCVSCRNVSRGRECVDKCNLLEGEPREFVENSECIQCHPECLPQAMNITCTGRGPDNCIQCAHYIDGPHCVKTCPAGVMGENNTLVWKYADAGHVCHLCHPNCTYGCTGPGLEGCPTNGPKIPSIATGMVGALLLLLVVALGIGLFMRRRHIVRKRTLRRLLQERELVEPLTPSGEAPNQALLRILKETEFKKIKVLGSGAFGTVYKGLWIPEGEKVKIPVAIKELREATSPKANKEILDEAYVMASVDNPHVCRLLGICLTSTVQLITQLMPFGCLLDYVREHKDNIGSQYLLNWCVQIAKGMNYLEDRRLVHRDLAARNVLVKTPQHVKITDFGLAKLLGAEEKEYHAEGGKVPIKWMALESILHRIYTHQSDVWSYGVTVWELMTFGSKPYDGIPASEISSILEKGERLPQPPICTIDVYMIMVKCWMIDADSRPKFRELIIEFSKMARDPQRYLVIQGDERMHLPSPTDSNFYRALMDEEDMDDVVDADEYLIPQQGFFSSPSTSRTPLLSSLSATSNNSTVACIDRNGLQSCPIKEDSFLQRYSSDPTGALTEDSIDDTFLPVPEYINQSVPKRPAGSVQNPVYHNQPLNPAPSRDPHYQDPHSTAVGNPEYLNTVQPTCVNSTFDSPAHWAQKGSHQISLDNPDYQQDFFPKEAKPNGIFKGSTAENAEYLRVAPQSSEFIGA
Chain of Epidermal growth factor receptor (Homo sapiens, UniProt P00533, L858R/T790M) (P00533 25-1210 T790M/L858R limits assumed): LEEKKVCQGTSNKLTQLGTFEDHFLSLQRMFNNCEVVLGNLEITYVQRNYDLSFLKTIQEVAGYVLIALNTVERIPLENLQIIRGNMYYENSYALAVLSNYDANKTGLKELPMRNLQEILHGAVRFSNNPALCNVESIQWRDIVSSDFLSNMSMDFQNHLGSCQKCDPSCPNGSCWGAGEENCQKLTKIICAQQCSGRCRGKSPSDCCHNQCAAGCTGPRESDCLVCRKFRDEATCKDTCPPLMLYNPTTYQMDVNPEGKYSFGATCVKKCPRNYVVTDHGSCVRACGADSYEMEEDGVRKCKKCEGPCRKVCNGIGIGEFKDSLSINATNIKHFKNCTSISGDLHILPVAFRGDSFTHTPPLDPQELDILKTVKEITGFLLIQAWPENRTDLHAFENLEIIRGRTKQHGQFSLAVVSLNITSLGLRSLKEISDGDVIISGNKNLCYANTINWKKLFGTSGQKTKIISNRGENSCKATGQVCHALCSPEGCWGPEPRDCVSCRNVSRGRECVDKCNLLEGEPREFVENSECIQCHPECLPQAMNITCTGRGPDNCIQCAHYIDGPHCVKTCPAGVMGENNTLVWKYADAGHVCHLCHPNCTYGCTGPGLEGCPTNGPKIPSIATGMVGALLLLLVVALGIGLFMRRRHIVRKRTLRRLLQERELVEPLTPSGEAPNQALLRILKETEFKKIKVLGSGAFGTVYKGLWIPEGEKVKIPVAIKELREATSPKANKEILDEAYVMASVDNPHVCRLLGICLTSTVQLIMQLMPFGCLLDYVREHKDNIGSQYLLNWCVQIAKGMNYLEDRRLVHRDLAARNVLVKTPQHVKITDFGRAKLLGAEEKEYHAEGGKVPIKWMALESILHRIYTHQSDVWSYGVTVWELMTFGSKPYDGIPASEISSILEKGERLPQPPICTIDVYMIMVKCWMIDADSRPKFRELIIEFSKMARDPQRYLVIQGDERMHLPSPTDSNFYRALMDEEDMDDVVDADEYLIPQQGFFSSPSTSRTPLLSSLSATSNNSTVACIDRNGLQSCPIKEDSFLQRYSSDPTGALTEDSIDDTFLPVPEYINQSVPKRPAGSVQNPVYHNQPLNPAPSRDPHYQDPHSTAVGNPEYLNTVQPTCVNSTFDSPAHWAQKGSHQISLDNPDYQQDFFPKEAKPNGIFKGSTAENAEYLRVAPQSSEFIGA

SMILES	IC50 [6] [nM]	IC50 ([20]; read-out: IC50) [nM]	IC50 [21] [nM]	IC50 [22] [nM]	IC50 [23] [nM]	IC50 [24] [nM]	Ratio IC50 [25]	also measured
C=CC(=O)Nc1cc(Nc2nccc(-c3cn(C)c4ccccc34)n2)c(OC)cc1N(C)CCN(C)C [OSIMERTINIB]	[…]	–	–	–	–	–	–	CLH [1]: […]; clearance [2]: […]; half-life [3]: […]; MRT [4]: […]; Tmax [5]: […]; half-life [7]: 1.04 h; CLint scaled [8]: […]; half-life [9]: […]; half-life [10]: […]; Cmax [11]: […]; CLint scaled [12]: […]; MRT [13]: […]; half-life [14]: […]; half-life [15]: 0.963 h; bioavailability [16]: […]; CLint scaled [17]: […]; CLint scaled [18]: […]; half-life [19]: 0.35 h
C=CC(=O)Nc1cc(Nc2cc(-c3cn(C)c4ccccc34)nc(OC)n2)c(OC)cc1N(C)CCN(C)C	210	636	> 10000	123	10.9	925	–	–
C=CC(=O)Nc1cc(Nc2nccc(-c3cn4c5c(cccc35)CCC4)n2)c(OC)cc1N1CC(CN(C)C)C1	166	202	1470	11.6	6.7	290	–	–
C=CC(=O)Nc1cc(Nc2nccc(-c3cn4c5c(cccc35)CCC4)n2)c(OC)cc1N1CC(CCN(C)C)C1	–	251	–	14.5	11.8	–	21.3	–
C=CC(=O)Nc1cc(Nc2nccc(-c3cn4c5c(cccc35)CCC4)n2)c(OC)cc1N(C)CC(=O)N(C)C	–	> 1000	–	498	278	–	> 3.6	–
C=CC(=O)Nc1cc(Nc2cc(-c3cn(C)c4ccccc34)ncn2)c(OC)cc1N(C)CCN(C)C	33.8	2.3	128	2.2	1.6	16.2	–	–
C=CC(=O)Nc1cc(Nc2cc(-c3cn4c5c(cccc35)CCC4)ncn2)c(OC)cc1N(C)CCN(C)C	37.8	3.1	122	1.2	2.6	24.3	–	–
C=CC(=O)Nc1cc(Nc2nccc(-c3cn4c5c(cccc35)CCC4)n2)c(OC)cc1N(C)CCO	–	838	–	192	34.8	–	24.1	–
C=CC(=O)Nc1cc(Nc2ncnc(-c3cn(C)c4ccccc34)c2OC)c(OC)cc1N(C)CCN(C)C	–	222	–	55.5	212	–	1	–
C=CC(=O)Nc1cc(Nc2nccc(-n3ncc4ccccc43)n2)c(OC)cc1N(C)CCN(C)C	–	–	–	> 600	> 600	–	–	IC50 [20]: Not Active
C=CC(=O)Nc1cc(Nc2nccc(-c3cn4c5c(cccc35)CCC4)n2)c(OC)cc1N1CCN(C)CC1	–	877	–	64.3	55.5	–	15.8	–
C=CC(=O)Nc1cc(Nc2nc(OC)cc(-c3cn(C)c4ccccc34)n2)c(OC)cc1N(C)CCN(C)C	320	685	> 10000	155	13	1170	–	–
C=CC(=O)Nc1cc(Nc2cc(-c3cn(C)c4ccccc34)nc(C)n2)c(OC)cc1N(C)CCN(C)C	–	192	–	46.5	60.6	–	3.2	–
C=CC(=O)Nc1cc(Nc2nccc(-c3cn4c5c(cccc35)CCC4)n2)c(OC)cc1N(C)CCN(C)C(C)=O	–	> 1000	–	386	188	–	> 5.3	–
C=CC(=O)Nc1cc(Nc2nccc(-c3cn4c5c(cccc35)CCC4)n2)c(OC)cc1N1CCC(CN(C)C)C1 (stereo unspecified)	99.9	8.8	514	4	1.9	71.7	–	–
C=CC(=O)Nc1cc(Nc2nccc(-c3cn4c5c(cccc35)CCC4)n2)c(OC)cc1N1CCNC(=O)C1	–	–	–	428	1230	–	–	IC50 [20]: Not Active
C=CC(=O)Nc1cc(Nc2nccc(-c3cn4c5c(cccc35)CCC4)n2)c(OC)cc1N1CC(N(C)C)C1	143	63.9	1120	13.6	4.9	98.2	–	–
C=CC(=O)Nc1cc(Nc2nccc(-n3cc(C)c4ccccc43)n2)c(OC)cc1N(C)CCN(C)C	–	715	–	186	287	–	2.5	–
C=CC(=O)Nc1cc(Nc2cc(-c3cn4c5c(cccc35)CCC4)nc(OC)n2)c(OC)cc1N(C)CCN(C)C	–	543	–	181	22	–	–	–
C=CC(=O)Nc1cc(Nc2ncnc(-c3cn(C)c4ccccc34)c2F)c(OC)cc1N(C)CCN(C)C	–	32.1	–	9.9	94.8	–	0.34	–
